Reference: ChEMBL document CHEMBL1152771, “Identification of Shc Src homology 2 domain-binding peptoid-peptide hybrids” (J Med Chem, 2009)
*1 amine or outer side, *2 acyl side, *3 side chain or, on linkers, in order; H or OH if unused. Where a SMILES comes first, the peptide text is derived from it. [ ]: non-standard residue; d: D form. The star is where a group is joined. X2 = O=C(c1cc(N=C=S)ccc1-c1c2ccc(=O)cc-2oc2cc(O)ccc12)*; Gly(N-but-3-enyl) = O=C(CN(CCC=[*:3])[*:1])[*:2]; X5 = C=CCN([C@@H](CC(C)C)C(=O)[*:2])[*:1]; pY = N[C@@H](Cc1ccc(OP(=O)(O)O)cc1)C(=O)O; 3Amb = NCc1cccc(C(=O)O)c1; NH(but-3-enyl) = C=CCCN*; Ahx = NCCCCCC(=O)O; Ava = NCCCCC(=O)O; GABA = NCCCC(=O)O; NHAllyl = C=CCN*

Each compound was assayed against T1, SHC-transforming protein 1 (Homo sapiens, UniProt P29353) (assay: Displacement of FITC-tagged NH-(CH2)4-CO-phospho-tyrosine-glutamine-glycine-leucine-serine-amide from Shc Src homology 2 domain by fluorescence anisotropy competition assay).
T1 sequence (P29353 whole entry): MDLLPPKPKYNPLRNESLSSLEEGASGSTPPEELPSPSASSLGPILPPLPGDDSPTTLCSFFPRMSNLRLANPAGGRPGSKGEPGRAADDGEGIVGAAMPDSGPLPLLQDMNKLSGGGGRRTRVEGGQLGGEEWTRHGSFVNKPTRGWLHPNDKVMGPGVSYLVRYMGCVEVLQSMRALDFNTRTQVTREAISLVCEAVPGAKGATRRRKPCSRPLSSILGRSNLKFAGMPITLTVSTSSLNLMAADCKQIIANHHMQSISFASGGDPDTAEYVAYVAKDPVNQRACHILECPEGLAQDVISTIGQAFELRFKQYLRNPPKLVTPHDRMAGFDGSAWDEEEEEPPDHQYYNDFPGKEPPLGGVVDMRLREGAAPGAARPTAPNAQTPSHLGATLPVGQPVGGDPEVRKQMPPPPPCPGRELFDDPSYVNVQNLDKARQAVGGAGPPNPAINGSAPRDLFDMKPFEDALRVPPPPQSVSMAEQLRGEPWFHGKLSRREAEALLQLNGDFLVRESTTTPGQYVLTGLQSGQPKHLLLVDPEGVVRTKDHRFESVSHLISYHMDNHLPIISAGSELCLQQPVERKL
How it was run: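 Competition FA: preformed complex of 2 μM Shc SH2 domain protein and 10 nM FITC reference peptide in 10 mM HEPES, 150 mM NaCl pH 7.5 with 10% (v/v) DMSO; unlabeled competitors serially diluted from 500 μM. Excitation 485 nm, parallel/perpendicular emission 535 nm. Fractional binding from anisotropy; IC50 where spline (order three, three knots) reached one half.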

Row | Compound | IC50 [µM] | Kd [µM]
1 | C=CCNC(=O)[C@H](CC(C)C)N(CC=C)C(=O)CNC(=O)[C@H](CCC(N)=O)NC(=O)[C@H](Cc1ccc(OP(=O)(O)O)cc1)NC(C)=O | 81 | 
2 | CC(=O)N[C@@H](Cc1ccc(OP(=O)(O)O)cc1)C(=O)N[C@@H](CCC(N)=O)C(=O)N(CCCC(C)C)CC(=O)N[C@@H](CC(C)C)C(N)=O | 29 | 
3 | CC#CCN(CC(=O)N[C@@H](CC(C)C)C(N)=O)C(=O)[C@H](CCC(N)=O)NC(=O)[C@H](Cc1ccc(OP(=O)(O)O)cc1)NC(C)=O | 83 | 
4 | CC(=O)N[C@@H](Cc1ccc(OP(=O)(O)O)cc1)C(=O)N[C@@H](CCC(N)=O)C(=O)N(CCCCC#N)CC(=O)N[C@@H](CC(C)C)C(N)=O | 44 | 
5 | CCC#CCN(CC(=O)N[C@@H](CC(C)C)C(N)=O)C(=O)[C@H](CCC(N)=O)NC(=O)[C@H](Cc1ccc(OP(=O)(O)O)cc1)NC(C)=O | 17 | 
6 | CCSCCN(CC(=O)N[C@@H](CC(C)C)C(N)=O)C(=O)[C@H](CCC(N)=O)NC(=O)[C@H](Cc1ccc(OP(=O)(O)O)cc1)NC(C)=O | 34 | 
7 | CC(=O)N[C@@H](Cc1ccc(OP(=O)(O)O)cc1)C(=O)N[C@@H](CCC(N)=O)C(=O)N(CCCC(F)(F)F)CC(=O)N[C@@H](CC(C)C)C(N)=O | 23 | 
8 | C=CCCCN(CC(=O)N[C@@H](CC(C)C)C(N)=O)C(=O)[C@H](CCC(N)=O)NC(=O)[C@H](Cc1ccc(OP(=O)(O)O)cc1)NC(C)=O | 16 | 
9 | C=CCCCCN(CC(=O)N[C@@H](CC(C)C)C(N)=O)C(=O)[C@H](CCC(N)=O)NC(=O)[C@H](Cc1ccc(OP(=O)(O)O)cc1)NC(C)=O | 14 | 
10 | CC(=O)N[C@@H](Cc1ccc(OP(=O)(O)O)cc1)C(=O)N[C@@H](CCC(N)=O)C(=O)N(CCCCF)CC(=O)N[C@@H](CC(C)C)C(N)=O | 40 | 
11 | C=CCNC(=O)[C@H](CC(C)C)NC(=O)CNC(=O)[C@H](CCC(N)=O)NC(=O)[C@H](Cc1ccc(OP(=O)(O)O)cc1)N(CC=C)C(C)=O | 450 | 
12 | C=CCNC(=O)[C@H](CO)NC(=O)[C@H](CC(C)C)N(CC=C)C(=O)CNC(=O)[C@H](CCC(N)=O)NC(=O)[C@H](Cc1ccc(OP(=O)(O)O)cc1)NC(C)=O (Ac-[pY]QG[X5]S-NHAllyl) | 353 | 
13 | C=CCCNC(=O)[C@H](CO)NC(=O)[C@H](CC(C)C)NC(=O)CN(CCC=C)C(=O)[C@H](CCC(N)=O)NC(=O)[C@H](Cc1ccc(OP(=O)(O)O)cc1)NC(C)=O (Ac-[pY]Q[Gly(N-but-3-enyl)]LS-{NH(but-3-enyl)}) | 8 | 
14 | C=CCNC(=O)[C@H](CO)NC(=O)[C@H](CC(C)C)NC(=O)CNC(=O)[C@H](CCC(N)=O)NC(=O)[C@H](Cc1ccc(OP(=O)(O)O)cc1)N(CC=C)C(C)=O (HELM PEPTIDE1{[ac].[C=CCN([C@@H](Cc1ccc(OP(=O)(O)O)cc1)C(=O)[*:2])[*:1]].Q.G.L.S.[C=CCN[*:1]]}$$$$V2.0) | 41 | 
15 | CC(=O)NCCCCC(=O)N[C@@H](Cc1ccc(OP(=O)(O)O)cc1)C(=O)N[C@@H](CCC(N)=O)C(=O)NCC(=O)N[C@@H](CC(C)C)C(=O)N[C@@H](CO)C(N)=O (HELM PEPTIDE1{[ac].[O=C(CCCCN[*:1])[*:2]].[O=C([C@H](Cc1ccc(OP(=O)(O)O)cc1)N[*:1])[*:2]].Q.G.L.S.[am]}$$$$V2.0) |  | 158
16 | CC(=O)N[C@@H](Cc1ccc(OP(=O)(O)O)cc1)C(=O)N[C@@H](CCC(N)=O)C(=O)NCC(=O)N[C@@H](CC(C)C)C(N)=O (HELM PEPTIDE1{[ac].[O=C([C@H](Cc1ccc(OP(=O)(O)O)cc1)N[*:1])[*:2]].Q.G.L.[am]}$$$$V2.0) | 248 | 
17 | C=CCN(CC(=O)N[C@@H](CC(C)C)C(N)=O)C(=O)[C@H](CCC(N)=O)NC(=O)[C@H](Cc1ccc(OP(=O)(O)O)cc1)NC(C)=O (HELM PEPTIDE1{[ac].[O=C([C@H](Cc1ccc(OP(=O)(O)O)cc1)N[*:1])[*:2]].Q.[C=CCN(CC(=O)[*:2])[*:1]].L.[am]}$$$$V2.0) | 26.6 | 
18 | CC(=O)N[C@@H](Cc1ccc(OP(=O)(O)O)cc1)C(=O)N[C@@H](CCC(N)=O)C(=O)N(CCC(C)C)CC(=O)N[C@@H](CC(C)C)C(N)=O (HELM PEPTIDE1{[ac].[O=C([C@H](Cc1ccc(OP(=O)(O)O)cc1)N[*:1])[*:2]].Q.[CC(C)CCN(CC(=O)[*:2])[*:1]].L.[am]}$$$$V2.0) | 17 | 
19 | CCCN(CC(=O)N[C@@H](CC(C)C)C(N)=O)C(=O)[C@H](CCC(N)=O)NC(=O)[C@H](Cc1ccc(OP(=O)(O)O)cc1)NC(C)=O (HELM PEPTIDE1{[ac].[O=C([C@H](Cc1ccc(OP(=O)(O)O)cc1)N[*:1])[*:2]].Q.[CCCN(CC(=O)[*:2])[*:1]].L.[am]}$$$$V2.0) | 25.7 | 
20 | CCN(CC(=O)N[C@@H](CC(C)C)C(N)=O)C(=O)[C@H](CCC(N)=O)NC(=O)[C@H](Cc1ccc(OP(=O)(O)O)cc1)NC(C)=O (HELM PEPTIDE1{[ac].[O=C([C@H](Cc1ccc(OP(=O)(O)O)cc1)N[*:1])[*:2]].Q.[CCN(CC(=O)[*:2])[*:1]].L.[am]}$$$$V2.0) | 19 | 
21 | CCOCCN(CC(=O)N[C@@H](CC(C)C)C(N)=O)C(=O)[C@H](CCC(N)=O)NC(=O)[C@H](Cc1ccc(OP(=O)(O)O)cc1)NC(C)=O (HELM PEPTIDE1{[ac].[O=C([C@H](Cc1ccc(OP(=O)(O)O)cc1)N[*:1])[*:2]].Q.[CCOCCN(CC(=O)[*:2])[*:1]].L.[am]}$$$$V2.0) | 33 | 
22 | COCCN(CC(=O)N[C@@H](CC(C)C)C(N)=O)C(=O)[C@H](CCC(N)=O)NC(=O)[C@H](Cc1ccc(OP(=O)(O)O)cc1)NC(C)=O (HELM PEPTIDE1{[ac].[O=C([C@H](Cc1ccc(OP(=O)(O)O)cc1)N[*:1])[*:2]].Q.[COCCN(CC(=O)[*:2])[*:1]].L.[am]}$$$$V2.0) | 56 | 
23 | CC(=O)N[C@@H](Cc1ccc(OP(=O)(O)O)cc1)C(=O)N[C@@H](CCC(N)=O)C(=O)N(CC(=O)N[C@@H](CC(C)C)C(N)=O)Cc1ccccc1 (HELM PEPTIDE1{[ac].[O=C([C@H](Cc1ccc(OP(=O)(O)O)cc1)N[*:1])[*:2]].Q.[O=C(CN(Cc1ccccc1)[*:1])[*:2]].L.[am]}$$$$V2.0) | 18.9 | 

These compounds were tested against T1, SHC-transforming protein 1 (assay: Binding affinity to Shc Src homology 2 domain by fluorescence anisotropy).
How it was run: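 Direct binding: 5 nM N-terminal fluorescein-labelled peptide in 10 mM HEPES, 150 mM NaCl pH 7.5 with 10% (v/v) DMSO; Shc SH2 protein serially diluted from 100 μM. Excitation 485 nm, parallel and perpendicular emission at 535 nm. Kd from fitting anisotropy versus protein concentration to a single-site binding model.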

Row | Compound | Kd [µM]
24 | CC(C)C[C@H](NC(=O)CNC(=O)[C@H](CCC(N)=O)NC(=O)[C@H](Cc1ccc(OP(=O)(O)O)cc1)NC(=O)c1cc(N=C=S)ccc1-c1c2ccc(=O)cc-2oc2cc(O)ccc12)C(=O)N[C@@H](CO)C(N)=O (HELM PEPTIDE1{[O=C(c1cc(N=C=S)ccc1-c1c2ccc(=O)cc-2oc2cc(O)ccc12)[*:2]].[O=C([C@H](Cc1ccc(OP(=O)(O)O)cc1)N[*:1])[*:2]].Q.G.L.S.[am]}$$$$V2.0) | 12.4
25 | CC(C)C[C@H](NC(=O)CNC(=O)[C@H](CCC(N)=O)NC(=O)[C@H](Cc1ccc(OP(=O)(O)O)cc1)NC(=O)[C@H](CC(C)C)NC(=O)CCNC(=O)c1cc(N=C=S)ccc1-c1c2ccc(=O)cc-2oc2cc(O)ccc12)C(=O)N[C@@H](CO)C(N)=O (HELM PEPTIDE1{[O=C(c1cc(N=C=S)ccc1-c1c2ccc(=O)cc-2oc2cc(O)ccc12)[*:2]].[bAla].L.[O=C([C@H](Cc1ccc(OP(=O)(O)O)cc1)N[*:1])[*:2]].Q.G.L.S.[am]}$$$$V2.0) | 7.6
26 | CC(C)C[C@H](NC(=O)CNC(=O)[C@H](CCC(N)=O)NC(=O)[C@H](Cc1ccc(OP(=O)(O)O)cc1)NC(=O)CCNC(=O)c1cc(N=C=S)ccc1-c1c2ccc(=O)cc-2oc2cc(O)ccc12)C(=O)N[C@@H](CO)C(N)=O (HELM PEPTIDE1{[O=C(c1cc(N=C=S)ccc1-c1c2ccc(=O)cc-2oc2cc(O)ccc12)[*:2]].[bAla].[O=C([C@H](Cc1ccc(OP(=O)(O)O)cc1)N[*:1])[*:2]].Q.G.L.S.[am]}$$$$V2.0) | 1.09
27 | CC(C)C[C@H](NC(=O)CNC(=O)[C@H](CCC(N)=O)NC(=O)[C@H](Cc1ccc(OP(=O)(O)O)cc1)NC(=O)c1cccc(CNC(=O)c2cc(N=C=S)ccc2-c2c3ccc(=O)cc-3oc3cc(O)ccc23)c1)C(=O)N[C@@H](CO)C(N)=O ({X2-3Amb}-[pY]QGLS-NH2) | 5
28 | CC(C)C[C@H](NC(=O)CNC(=O)[C@H](CCC(N)=O)NC(=O)[C@H](Cc1ccc(OP(=O)(O)O)cc1)NC(=O)CCCCCNC(=O)c1cc(N=C=S)ccc1-c1c2ccc(=O)cc-2oc2cc(O)ccc12)C(=O)N[C@@H](CO)C(N)=O ({X2-Ahx}-[pY]QGLS-NH2) | 4.7
29 | CC(C)C[C@H](NC(=O)CNC(=O)[C@H](CCC(N)=O)NC(=O)[C@H](Cc1ccc(OP(=O)(O)O)cc1)NC(=O)[C@H](CC(C)C)NC(=O)CCCCNC(=O)c1cc(N=C=S)ccc1-c1c2ccc(=O)cc-2oc2cc(O)ccc12)C(=O)N[C@@H](CO)C(N)=O ({X2-Ava}-L[pY]QGLS-NH2) | 8.9
30 | CC(C)C[C@H](NC(=O)CNC(=O)[C@H](CCC(N)=O)NC(=O)[C@H](Cc1ccc(OP(=O)(O)O)cc1)NC(=O)CCCCNC(=O)c1cc(N=C=S)ccc1-c1c2ccc(=O)cc-2oc2cc(O)ccc12)C(=O)N[C@@H](CO)C(N)=O ({X2-Ava}-[pY]QGLS-NH2) | 0.35
31 | CC(C)C[C@H](NC(=O)CNC(=O)[C@H](CCC(N)=O)NC(=O)[C@H](Cc1ccc(OP(=O)(O)O)cc1)NC(=O)[C@H](CC(C)C)NC(=O)CCCNC(=O)c1cc(N=C=S)ccc1-c1c2ccc(=O)cc-2oc2cc(O)ccc12)C(=O)N[C@@H](CO)C(N)=O ({X2-GABA}-L[pY]QGLS-NH2) | 8.6
